This is an account of results in ChEMBL document CHEMBL1148841, “Synthesis, structural revision, and antioxidant activities of antimutagenic homoisoflavonoids from Hoffmanosseggia intricata” (Bioorg Med Chem Lett, 2007).

For assay [1], the system named is Radical scavenging activity. Nature of the assay: Antioxidant activity assessed as DPPH free radical scavenging activity. The assay is classed as functional. In a few lines:
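Scavenging measured as reduction of the coloured DPPH (1,1-diphenyl-2-picrylhydrazyl) radical in methanolic solution; activity given as IC50.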

The nature of assay [2]: Antioxidant activity assessed as superoxide scavenging activity by NBT reduction assay. The assay is classed as functional. In a few lines:
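Superoxide radicals produced in vitro by a non-enzymatic system; scavenging followed by nitro blue tetrazolium photoreduction, read spectrophotometrically at 560 nm; activity given as the concentration giving 50% inhibition (IC50).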

By IC50 is commonly meant the concentration that gives 50% inhibition. `COc1ccc(/C=C2\COc3c(ccc(O)c3O)C2=O)cc1` [INTRICATINOL]: the figures for the IC50 in assay [1] and in assay [2] were 10.1 µM and 30.1 µM, respectively.

Take `O=C1O[C@H]([C@@H](O)CO)C(O)=C1O` [ASCORBIC ACID]: the IC50 stood at 25.1 µM in assay [1] and 852 µM in assay [2].

With `COc1ccc(O)c(C(C)(C)C)c1.COc1ccc(O)cc1C(C)(C)C` [BUTYLATED HYDROXYANISOLE], the results for the IC50 in assay [1] and in assay [2] were 34 µM and 966 µM, respectively.

Turning to `O=C1/C(=C/c2ccc(O)c(O)c2)COc2c1ccc(O)c2O`, the IC50 in assay [1] is 4.5 µM; in assay [2] it was 8.5 µM.

As to `O=C1/C(=C/c2ccc(O)cc2)COc2c1ccc(O)c2O`, the values for the IC50 in assay [1] and in assay [2] were 8.3 µM and 26.5 µM, respectively.

For the compound `COc1ccc(/C=C2\COc3c(ccc(OC)c3O)C2=O)cc1` [INTRICATIN], the IC50 in assay [1] and in assay [2] was above 200 µM in each case.
